Screening data (PubChem)
Only some compounds are listed: those with a hit (about 3% of all), similar ones and a draw of the others.
NRP1-CendR mod: alters CendR peptide binding to human NRP-1. AID 602438. inhibition, % at 25 µM. FAM-RPARPAR peptide binding to NRP-1, fluorescence polarization. O14786. 360,000 compounds, 0.85% hits;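 active = inhibition or corrected inhibition above about 18%, plus a signal ratio from 0.5 to 1.5, limit read from the data, passing the limit was not always enough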
DDE Tn6 FP inh: DD(E)-Tn6 binding inhibition, primary FP screen; P02675; Fibrin DD(E) TRITC-Tn6 fluorescence polarization displacement; inhibition, % at 8.3 µM; 370,000 compounds, 0.21% hits; AID 720509;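 active = inhibition above a per-campaign cutoff: mean of compounds within control limits plus 3 SD, cut at about 15% in these data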;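 also: 0% = median of all compound wells on the plate and 100% = blocking peptide control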
PLCg1 inh: inhibitors of human phospholipase C gamma1 | P19174 | purified PLC-gamma1, fluorogenic substrate, fluorescence | inhibition, % at 12.2 µM | 370,000 compounds, 0.84% hits; in the data active = inhibition above about 9.5%
PLC-beta3 inh: blocks human PLC-beta3 enzyme activity; Q01970; Purified PLC-beta3, fluorogenic substrate, fluorescence; inhibition, % at 12.2 µM; 370,000 compounds, 0.18% hits; AID 720704;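 also: 0% = median of compound wells on plate and 100% = full blocker control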
proKLK7 act: activators of human kallikrein-7 zymogen; activation, % at 7 µM; P49862; AID 652039; 370,000 compounds, 0.9% hits; purified proKLK7, EDANS-DABCYL substrate fluorescence; 100% is mature enzyme control, 0% vehicle;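 active = activation above the mean of all tested compounds plus 3 SD, computed per campaign excluding outliers beyond control limits, cut at about 13% in these data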
DDE Tn7 FP inh: inhibitors of Tn7 peptide binding to human fibrin DD(E) | FP displacement of FITC-Tn7 peptide from fibrin DD(E); 0% = median of compound wells per plate | 370,000 compounds, 0.13% hits | inhibition, % at 8.3 µM;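 active = inhibition above the mean of compounds falling within the control limits plus 3 SD of them, cut at about 14% in these data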;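 also: 0% = plate median of compound wells and 100% = 10 µM Aha-Tn7 peptide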
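Test system: human clot-derived fibrin DD(E) complex / Quantity: 2 µM final DD(E) protein / Incubation: 10 min plus 3 h, room temperature / Measured by: fluorescence polarization / Benchmarks: high control of 10 µM Aha-Tn7 peptide / Replicates: singlicate testing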
PLCg1 ctr: PLC-gamma1 inhibition, counter-screen for PLC-beta3 hits; shares compounds with PLCg1 inh; purified PLC-gamma1, fluorogenic substrate, fluorescence; inhibition, % at 12.3 µM; 3,300 compounds, 3.1% hits; AID 743258; in the data active = inhibition above about 9.5%
PLCbeta3 conf: confirmation of human PLC-beta3 inhibitors; AID 743261; purified PLC-beta3, fluorogenic substrate fluorescence; inhibition, % at 12.3 µM; shares compounds with PLCg1 inh; 3,300 compounds, 1% hits
* marks the source's active call; other numbers are inactive results; / = not tested or not shown. Rule as the data show it, unless noted: active = inhibition above about 11%; inactive = the rest.

SMILES	NRP1-CendR mod	DDE Tn6 FP inh	PLCg1 inh	PLC-beta3 inh	proKLK7 act	DDE Tn7 FP inh	PLCg1 ctr	PLCbeta3 conf
CCOc1ccc(NC(=O)CN2CCCN(c3ccc(OC)cc3)CC2)cc1	/	7.7	2.1	1.1	0.5	-4.1	/	/
CCOC(=O)CNc1ncc([N+](=O)[O-])cc1C#N	6.8	1.7	5.3	1.1	0.1	1.8	/	/
O=C1c2ccsc2SCCN1Cc1cccc(Cl)c1	6.1	4.0	1.8	-0.2	0.3	-2.5	/	/
COCCNC(=S)N1C[C@H]2CON(C)[C@H]2C[C@H]1c1ccccc1Br	/	-2.6	9.7*	5.5	0.0	-0.1	-2.5	0.6
Cc1cc(C)cc(C(=O)OCCN(C)C2CN(Cc3cn(Cc4ccccc4C(F)(F)F)nn3)S(=O)(=O)C2)c1 (configuration not stated)	/	-1.2	0.9	2.8	0.1	4.9	/	/
COc1ccc(OC)c(-c2csc(NC(=O)C3=NN(c4ccccc4)C(=O)CC3)n2)c1	2.4	-2.2	-12.8	-27.1	-6.3	-3.7	/	/
O=C(CCC(=O)OCC(=O)c1ccc(-c2ccccc2)cc1)Nc1cccc(Cl)c1	-2.0	0.7	-1.1	4.6	0.4	-1.1	/	/
CC(C)(C)c1ccc(S(=O)(=O)N2CCCC(C(=O)NCc3ccco3)C2)cc1 (configuration not stated)	/	1.9	-3.4	-5.0	0.2	0.7	/	/
CCCCc1cccc2[nH]cc(C)c12	/	-7.3	-4.7	-10.8	0.9	0.4	/	/
O=C(Nc1ccc(Cl)c(Cl)c1)Nc1ccc(Br)cc1F	8.4	-8.9	7.8	11.9*	0.4	1.8	-0.1	-2.4
COc1cc(NS(=O)(=O)c2ccc(NC(=O)COc3ccccc3C)cc2)nc(OC)n1	-5.9	-4.9	1.2	1.5	0.0	-1.8	/	/
Clc1ccccc1-c1nn2c(-c3cc(-c4ccccc4)n[nH]3)nnc2s1	/	-4.1	-0.8	-1.1	0.4	-3.8	/	/
COc1cc(C2CC(=O)Oc3cc(O)ccc32)cc(OC)c1OC (configuration not stated)	-0.8	2.0	-0.5	-3.8	0.4	0.0	/	/
COc1cc(NS(=O)(=O)c2ccc(NC(=S)NC(=O)COc3ccccc3OC)cc2)nc(OC)n1	-14.5	-7.8	13.7*	-3.5	0.1	0.7	-2.9	-7.4
Cc1ccc(NC(=O)CSc2n[nH]c(-c3ccco3)n2)c(C)c1	7.3	-4.1	10.4*	-11.6	-0.3	4.2	0.4	-7.3
CCC[C@@H](CNC)NC[C@H](Cc1ccccc1)NCCCCc1ccccc1	7.2	5.0	3.8	0.0	-0.5	0.2	/	/
CNC(=S)NNC(=O)c1sccc1OCc1cccc(C(F)(F)F)c1	4.5	-3.5	0.3	0.3	-0.9	-8.3	/	/
Cc1ccc(C(=O)Nc2ccc(Nc3ccccc3)cc2)cc1C	0.9	4.9	-17.3	-25.7	0.4	-5.6	/	/
CN(CC(O)CN)CC(O)CN1CCCCC1 (configuration not stated)	-9.2	-5.4	9.6*	1.9	0.2	-3.0	-4.2	-2.1
O=C(Nc1ccc(Cl)c(S(=O)(=O)N2CCOCC2)c1)C1=NN(c2ccccc2)C(=O)CC1	14.6	4.8	-2.9	-2.1	-0.5	1.6	/	/
O=C(O)c1ccc(S(=O)(=O)N2CCCc3ccccc32)cc1	3.3	1.8	9.9*	0.1	0.1	-2.3	-4.2	0.7
c1ccc(Cc2cnc(N3CCN(Cc4ccc5c(c4)OCCO5)CC3)nc2)cc1	/	3.3	9.8*	4.3	0.5	-2.4	-5.4	-6.0
Nc1ncnc(Nc2ccccc2)n1	6.4	2.5	0.7	0.3	-0.5	-5.8	/	/
COCC(=O)N1CCCC(CNS(=O)(=O)c2ccc(OC)cc2)C1 (configuration not stated)	-3.4	-9.3	14.2*	4.6	0.4	-6.6	-5.4	-6.1
Cc1ccc(S(=O)(=O)Nc2ccc3c(c2)CCC3)cc1C	-3.9	-5.0	12.6*	-3.2	0.4	-2.5	0.9	-0.3
SMILES	NRP1-CendR mod	DDE Tn6 FP inh	PLCg1 inh	PLC-beta3 inh	proKLK7 act	DDE Tn7 FP inh	PLCg1 ctr	PLCbeta3 conf
CC(C)(C)c1ccc(OC(=O)c2ccc3snnc3c2)cc1	3.5	-7.5	10.2*	1.8	0.3	-2.7	0.3	4.5
COc1cccc(-n2c(C)nnc2SCC#N)c1	-3.3	-0.6	12.0*	12.8*	0.4	-3.0	-3.5	-1.2
CCN(C(=O)Cn1cnc2c(nc3n2CCCCC3)c1=O)c1cccc(Cl)c1	15.4	-0.7	11.7*	0.2	-0.1	-2.1	-7.0	-5.5
Cc1cccc(-c2cccc3c4c([nH]c23)[C@@H]2C[C@H](N(C)C(=O)OCc3ccccc3)[C@H]([C@H](C)O)CN2CC4)c1	/	-0.8	-175.6	-243.4	-1.4	0.4	/	/
O=C(O)Cn1ccnc1[N+](=O)[O-]	-7.6	0.3	10.1*	5.9	0.2	7.5	5.2	0.2
Cc1cccc(CN2CCN(C3CN(Cc4cn(Cc5ccc(Cl)cc5)nn4)S(=O)(=O)C3)CC2)c1 (configuration not stated)	4.4	-4.2	2.8	-3.5	0.0	0.6	/	/
COc1ccc2c(c1)OC(=O)CC2c1cc(OC)c(OC)c(OC)c1 (configuration not stated)	-2.4	-1.2	10.8*	8.1	-0.2	-5.8	-3.6	-11.4
COc1ccc2c(OC)cc(=O)n(C)c2c1	-2.8	-5.6	12.8*	2.6	-0.4	-3.0	-7.0	-5.4
Cc1ccc(-n2ncc(C(=O)Nc3ccc(Cl)cc3)c2C2CCNCC2)cc1C	4.1	1.3	9.6*	4.5	0.4	-10.6	-4.5	-1.1
Cc1cccc(NC(=O)c2cc(S(=O)(=O)c3ccccc3)ccc2Cl)c1	34.1*	-2.3	11.1*	-0.7	-0.1	-3.4	0.3	3.1
CCN(CC)c1ccc(C2C(C(=O)Nc3ccccn3)=C(C)NC3=C2C(=O)CC(C)(C)C3)cc1 (configuration not stated)	-2.4	3.9	-158.7	-218.4	7.2	-2.5	/	/
